# Reference: ChEMBL document CHEMBL3351232, “Flemingins G-O, cytotoxic and antioxidant constituents of the leaves of Flemingia grahamiana” (J Nat Prod, 2014)
# Tests used:
# [1] = Antioxidant activity assessed as DPPH scavenging activity after 30 mins by spectrophotometry; type: physicochemical; conditions: 0.5 h; read-out: ED50 (the source's name)
# In short: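 Samples prepared in double-distilled methanol at 320, 160, 80, 40, 20, 10, 5 and 2.5 μg/mL. 1.0 mL added to 2.0 mL of 76 μM DPPH in methanol, held 30 min at room temperature, remaining DPPH read at 517 nm. Control was methanol plus DPPH; quercetin served as positive control. EC50 (50% absorbance decrease) obtained from a plot of % scavenged versus initial concentration.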
# MCF7 = assay: Cytotoxicity against human MCF7 cells after 48 hrs by PrestoBlue cell viability assay; type: functional, cell-based; conditions: MCF7, 48 h
# In short: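 MCF-7 cells grown in DMEM with 10% FBS, 2 mM L-glutamine, penicillin and streptomycin, 37 °C, 5% CO2. Seeded for exponential growth, then after 24 h switched to medium containing compound or DMSO vehicle (0.1% or 1.0% v/v). Viability read by PrestoBlue fluorescence after 48 h, as % of vehicle control. Six replicates, at least three independent experiments, means ± SE.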
# [2] = Activity index, ratio of compound ED50 to quercetin ED50 for antioxidant activity assessed as DPPH scavenging activity after 30 mins by spectrophotometry
Structure (SMILES),EC50 [1],IC50 (MCF7),Ratio ED50 [2]
O=c1c(O)c(-c2ccc(O)c(O)c2)oc2cc(O)cc(O)c12 [QUERCETIN],2.5 µM,,
Cc1cc(O)c2c(c1)C(=O)c1cc(O)cc(O)c1C2=O [EMODIN],,317 µM,
CC(C)=CCCC1(C)C=Cc2c(O)c(C(=O)/C=C/c3c(O)cccc3O)cc(O)c2O1 (stereo not given),7.8 µM,> 237 µM,3.1
C=C(C)C(O)CCC1(C)C=Cc2c(O)c(C(=O)/C=C/c3c(O)cccc3O)cc(O)c2O1 (stereo not given),8.9 µM,,3.5
CC(C)(O)/C=C/CC1(C)C=Cc2c(O)c(C(=O)/C=C/c3ccccc3O)cc(O)c2O1 (stereo not given),,> 236 µM,
CC(C)=CCCC1(C)C=Cc2c(O)c(C(=O)/C=C/c3ccccc3O)cc(O)c2O1 (stereo not given),4.4 µM,8.9 µM,1.8
CC(C)n1nc(C#Cc2ccncc2)c2c(N)ncnc21,,5 µM,
C=C(C)C(O)CCC1(C)C=Cc2c(O)c(C(=O)/C=C/c3cc(O)ccc3O)cc(O)c2O1 (stereo not given),8.3 µM,221 µM,3.3
C=C(C)C(O)CCC1(C)C=Cc2c(O)c(C(=O)/C=C/c3ccccc3O)cc(O)c2O1 (mixture of isomers),,> 236 µM,
CC(C)=CCCC1(C)C=Cc2c(O)c(C(=O)/C=C/c3cc(O)ccc3O)cc(O)c2O1 (stereo not given),5.9 µM,7.6 µM,2.4
CC(C)(O)/C=C/CC1(C)C=Cc2c(O)c(C(=O)/C=C/c3cc(O)ccc3O)cc(O)c2O1 (stereo not given),,> 228 µM,
